KCNQ1 inh = inhibitors of human KCNQ1 potassium channel. P51787. CHO-K1 KCNQ1, FluxOR thallium flux fluorescence; hits give high values. B-score at 10 µM. 310,000 tested, 1.3% active;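 active = compounds whose thallium flux B-score, printed positive for inhibition, exceeds three library SD while starting fluorescence stays within three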;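 also: channel opened by potassium depolarization with thallium stimulus after 20 min compound exposure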
KCNQ1 act = human KCNQ1 channel potentiation or activation; B-score at 10 µM; AID 2648; P51787; CHO-K1 KCNQ1, thallium flux FluxOR fluorescence; hits give high values; 310,000 tested, 0.35% active;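 active = fluorescence ratio B-score, a plate-corrected score, at least three library SD, with initial intensity B-score within 5 SD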
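Assay system: CHO-K1 cells stably expressing KCNQ1. Medium: assay buffer for compound exposure, DMSO matched across wells. Timing: 37 °C overnight plating, 90-min dark dye load, 20-min compound pretreatment. Signal: kinetic FluxOR fluorescence, 10 s baseline plus 110 s post-stimulus.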
KCNK3 inh = human KCNK3 channel inhibition, primary screen; CHO-KCNK3 thallium flux, FluxOR fluorescence; hits give low values; B-score at 10 µM; 340,000 tested, 0.84% active;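 active = B-score under library mean minus 4 SD, starting fluorescence ratio at most library mean plus 5 SD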;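 also: more negative B-score means stronger inhibition of thallium flux through KCNK3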
KCNK9 block = human KCNK9 channel inhibition; Q9NPC2; HEK293 KCNK9, FluxOR thallium flux fluorescence; hits give low values; B-score at 10 µM; 310,000 tested, 1.2% active; AID 488922;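 active = ratio B-score over 3 SD below the library mean, with starting fluorescence within 5 SD of its mean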;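 also: negative B-score means less thallium flux so channel inhibition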
hERG rescue = shields human hERG channel from block by proarrhythmic agents. Q12809. CHO-hERG, FluxOR thallium flux, dofetilide IC70 present. activation (rescue from dofetilide block), less the hit threshold, % at 10 µM. 310,000 tested, 0.51% active. AID 1511;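 active = activation above the mean of controls blocked by dofetilide plus 5 SD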;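 also: thallium influx through hERG after potassium depolarization seen as dye fluorescence rise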
Target sequence (Q12809 whole entry, looked up): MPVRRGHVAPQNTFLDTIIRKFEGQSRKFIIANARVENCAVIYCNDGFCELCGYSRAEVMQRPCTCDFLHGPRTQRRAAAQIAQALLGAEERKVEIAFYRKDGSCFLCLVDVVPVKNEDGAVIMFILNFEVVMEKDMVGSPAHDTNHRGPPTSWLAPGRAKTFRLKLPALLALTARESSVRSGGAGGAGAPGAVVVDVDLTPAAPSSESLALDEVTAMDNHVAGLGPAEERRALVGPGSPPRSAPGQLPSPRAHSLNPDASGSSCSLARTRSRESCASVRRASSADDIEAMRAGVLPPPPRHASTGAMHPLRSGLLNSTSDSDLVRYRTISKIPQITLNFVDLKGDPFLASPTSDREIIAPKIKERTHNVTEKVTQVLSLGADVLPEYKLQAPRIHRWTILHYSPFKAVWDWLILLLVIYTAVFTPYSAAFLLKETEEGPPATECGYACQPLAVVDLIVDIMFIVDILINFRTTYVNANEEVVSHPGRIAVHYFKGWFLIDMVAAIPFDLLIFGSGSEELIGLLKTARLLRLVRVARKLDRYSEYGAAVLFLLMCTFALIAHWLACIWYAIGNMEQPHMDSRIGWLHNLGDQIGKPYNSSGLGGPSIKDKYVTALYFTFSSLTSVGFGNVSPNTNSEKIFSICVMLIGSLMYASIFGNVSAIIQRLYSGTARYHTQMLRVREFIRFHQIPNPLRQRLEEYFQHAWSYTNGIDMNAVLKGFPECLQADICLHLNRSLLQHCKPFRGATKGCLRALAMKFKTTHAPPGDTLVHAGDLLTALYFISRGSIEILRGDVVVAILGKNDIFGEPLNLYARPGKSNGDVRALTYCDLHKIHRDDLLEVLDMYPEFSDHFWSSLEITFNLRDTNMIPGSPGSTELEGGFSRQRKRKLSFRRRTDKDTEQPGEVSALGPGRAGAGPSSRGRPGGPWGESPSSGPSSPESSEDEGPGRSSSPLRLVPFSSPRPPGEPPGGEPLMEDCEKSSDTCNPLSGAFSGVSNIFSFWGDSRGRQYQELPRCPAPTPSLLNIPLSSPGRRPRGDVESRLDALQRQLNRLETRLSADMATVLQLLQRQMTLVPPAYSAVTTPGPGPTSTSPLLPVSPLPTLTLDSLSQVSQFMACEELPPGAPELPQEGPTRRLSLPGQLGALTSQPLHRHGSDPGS
KCNK9 inh conf = human KCNK9 inhibitor confirmation; HEK293 KCNK9 cells, FluxOR thallium flux fluorescence; 4,900 tested, 43% active; AID 492992; shares compounds with KCNK9 block; inhibition, % at 10 µM;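 active = thallium signal inhibited by more than 5 SD of the compound-free buffer control wells, on both duplicate plates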;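 also: 0% = assay buffer control wells without compound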
Kir21 sel = selectivity of KCNK9 modulators against mouse Kir2.1 | shares compounds with KCNK9 block | Kir2.1 cells, FluxOR thallium flux fluorescence | inhibition, % at 10 µM | 4,900 tested, 4% active | AID 492993;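 active = thallium signal drop more than 5 SD beyond the mean of the no-compound control wells, seen in both duplicate plates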;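 also: signal is fluorescence rise after thallium addition divided by baseline fluorescence; plate controls were assay buffer only for no effect and full block by chlorpromazine control for full effect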
KCNK9 uninduced = second counter-screen for KCNK9 modulators: effect in non-induced cells. shares compounds with KCNK9 block. non-induced KCNK9-HEK293, FluxOR thallium flux. inhibition, % at 10 µM. 4,900 tested, 40% active. AID 492997;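 active = thallium signal drop beyond 5 SD of the untreated control mean, on both duplicate plates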;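 also: plate controls were buffer only IC0 wells for no effect and SID17386958 at its maximal inhibitory level for full effect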
Numbers without * were called inactive; i = inactive; . = no result shown. The list is not random: actives were taken first. Their share in the collection is about 3.1%.

SMILES	KCNQ1 inh	KCNQ1 act	KCNK3 inh	KCNK9 block	hERG rescue	KCNK9 inh conf	Kir21 sel	KCNK9 uninduced
CCOC(=O)N1CCN(c2c(NC3CCN(Cc4ccccc4)CC3)c(=O)c2=O)CC1	i	i	i	i	-5	.	.	.
Cc1nnc(NC(=O)CSc2nnc3c(n2)[nH]c2ccc(Br)cc23)s1	i	i	i	i	-3	.	.	.
Cc1ccc(CSc2nnc(SCC(=O)N/N=C/C=C/c3ccccc3[N+](=O)[O-])s2)cc1	i	i	i	-15*	-7	64%*	i	30%*
CCn1c(/C=C/c2ccc(O)cc2)nc2ccccc2c1=O	i	i	i	i	-8	.	.	.
Cc1ccc(S(=O)(=O)N2CC3CCCN3c3ccc(C(F)(F)F)cc32)cc1 (configuration not stated)	i	i	i	-19*	-12	66%*	i	40%*
CCc1nc(N2CCN(C(=O)c3ccco3)CC2)c2c3c(sc2n1)CCCC3	i	i	i	-10*	-15	50%*	i	i
Cc1ccccc1-c1nnc(SCC(=O)NC2CCS(=O)(=O)C2)n1C (configuration not stated)	.	.	i	.	.	.	.	.
CCOC(=O)C1=C(CSc2nc(C)cc(C)c2C#N)OC(N)=C(C#N)C1c1ccccc1 (configuration not stated)	i	i	i	-14*	-16	56%*	i	48%*
Cc1ccc(CSc2nc3ccsc3c(=O)n2Cc2ccccn2)cc1	i	i	i	-14*	-8	79%*	i	44%*
CC1(c2nnc(-c3cccc(Cl)c3)o2)CC(c2c(Cl)cccc2Cl)=NO1 (configuration not stated)	i	i	i	-10*	-24	58%*	i	29%*
O=C(Cc1ccccc1)NCC(=O)Nc1ccccc1Br	i	i	i	i	-2	.	.	.
CCOc1ccc(OCC)c(NC(=O)CCNS(=O)(=O)c2cc(Br)cnc2N)c1	i	i	i	i	-7	.	.	.
CNc1ccc(/C=C/C(=O)c2cccc3ccccc23)cc1[N+](=O)[O-]	i	i	i	-11*	-12	48%*	i	36%*
CCOc1ccccc1-n1c(SCC(=O)Nc2nccs2)nnc1-c1ccoc1C	i	i	i	-8.7*	-11	47%*	i	26%*
Cc1nn(S(=O)(=O)c2ccc(Cl)cc2)c(C)c1Sc1ccc([N+](=O)[O-])cc1	i	i	i	i	-23	.	.	.
O=[N+]([O-])c1cccc(-c2ccc(C(=S)N3CCN(c4ccccc4)CC3)o2)c1	i	i	i	-8.3*	-12	33%*	i	42%*
CSc1nc(NCc2ccco2)c2c3c(sc2n1)CN(C)CC3	i	i	.	i	-17	.	.	.
O=C(c1ccccc1)c1ccccc1NC(=O)C1CCCN1Cc1ccccc1 (configuration not stated)	i	i	i	-9.5*	-11	58%*	i	38%*
Cc1cc(/C=c2\sc3nc4ccccc4n3c2=O)c(C)n1-c1ccc(C(=O)O)cc1	i	i	i	i	-31	i	i	i
N#Cc1c(-c2ccccc2)nc(SCC(=O)N(c2ccccc2)c2ccccc2)[nH]c1=O	i	i	i	i	-11	.	.	.
O=C(O)c1ccccc1NC(=S)NC(=O)c1sc2ccccc2c1Cl	i	i	i	i	-4	.	.	.
COC(=O)C1CCN(C(=O)/C=C/c2ccc3c(c2)OCO3)CC1	i	i	i	i	-2	.	.	.
Cc1ccc(S(=O)(=O)NCc2ccccn2)cc1C	i	i	i	i	-4	.	.	.
Oc1ccccc1N1CCN(c2nc(-c3cccs3)nc3ccccc23)CC1	i	i	i	-13*	-14	40%*	i	28%*
C=CCC1(CC=C)CCCN1C(=O)c1cc(COc2ccc(F)c(F)c2)on1	10*	i	i	i	-5	i	i	i
SMILES	KCNQ1 inh	KCNQ1 act	KCNK3 inh	KCNK9 block	hERG rescue	KCNK9 inh conf	Kir21 sel	KCNK9 uninduced
COc1ccc(C(=O)C2CCCN(C(=O)c3noc4c3CCCC4)C2)cc1F (configuration not stated)	i	i	i	i	0	i	i	i
CCOC(=O)C(=O)Nc1nc(-c2ccccc2)c(-c2ccccc2)o1	i	i	i	i	-5	.	.	.
CCOc1ccccc1C1NC(=O)c2ccccc2N1 (configuration not stated)	.	.	i	.	.	.	.	.
Cc1ccc2c(c1)N(C(=O)NC1CCCCC1)C(C)(C)CC2C (configuration not stated)	i	i	i	i	-16	i	i	i
Cc1cc(NC(=O)Cc2ccccc2)nc2c1c(=O)oc1ccccc12	i	i	i	i	-11	.	.	.
CCOc1ccc(OCC(=O)OCC(=O)N2CCN(S(=O)(=O)c3ccc(C)cc3C)CC2)cc1	.	.	i	.	.	.	.	.
C#CCOc1ccccc1/C=N/NC(=O)c1ccccc1OCc1ccccc1	i	i	i	-9.6*	-15	30%*	i	41%*
CCc1ccc(NC(=O)COc2cccc(-n3cnnn3)c2)cc1	i	i	i	i	-4	.	.	.
CCN(CC(=O)NCc1cccs1)C(=O)c1ccc(S(=O)(=O)Nc2ccccc2F)cc1	i	i	i	i	-8	.	.	.
CCCCCNC(=O)Cc1ccc(S(=O)(=O)N2CCOCC2)s1	i	i	i	i	-14	.	.	.
Cc1nc(SCC(=O)NCc2ccco2)nc(C)c1C	i	i	i	i	-17	.	.	.
Cc1onc(-c2ccccc2)c1-c1nnc(COC(=O)c2ccc(O)cc2)o1	.	.	i	.	.	.	.	.
O=C(CN1C(=O)c2ccccc2C1=O)NCC(=O)Nc1ccccc1	.	.	i	.	.	.	.	.
Cc1ccccc1C(=O)NNC(=O)c1cccn1C	i	i	i	i	-8	.	.	.
CN(CCOc1ccccc1)C(=O)CNC(=O)c1ccc(C(C)(C)C)cc1	.	.	i	.	.	.	.	.
CCOCCOC(=O)Cn1cnc2scc(-c3ccc(C)cc3)c2c1=O	i	i	i	i	-5	i	i	i
CCOC(=O)c1sc(SC)c2c1CCCC2=O	i	i	i	i	-3	.	.	.
COc1cccc(CC2(CO)CCCN(Cc3ccc(OC)c(C)c3OC)C2)c1 (configuration not stated)	i	i	i	i	-14	i	i	i

Screening data (PubChem)
